Laboratory results as given in ChEMBL document CHEMBL4393666, “Synthesis and Anti-HCV Activities of 4'-Fluoro-2'-Substituted Uridine Triphosphates and Nucleotide Prodrugs: Discovery of 4'-Fluoro-2'- C-methyluridine 5'-Phosphoramidate Prodrug (AL-335) for the Treatment of Hepatitis C Infection” (J Med Chem, 2019).
The source made the active and inactive calls. The rule behind the calls is not given here.

Key:
DNA polymerase alpha = target: T1, DNA polymerase alpha (Homo sapiens, UniProt P09884); experiment: Inhibition of human DNA polymerase-alpha assessed as reduction in [3H]dTTP incorporation in to activated calf thymus DNA substrate at 100 uM by scintillation counting method relative to control; details: human DNA polymerase-alpha enzyme, probe [3H]dTTP
T1 sequence (P09884 whole entry): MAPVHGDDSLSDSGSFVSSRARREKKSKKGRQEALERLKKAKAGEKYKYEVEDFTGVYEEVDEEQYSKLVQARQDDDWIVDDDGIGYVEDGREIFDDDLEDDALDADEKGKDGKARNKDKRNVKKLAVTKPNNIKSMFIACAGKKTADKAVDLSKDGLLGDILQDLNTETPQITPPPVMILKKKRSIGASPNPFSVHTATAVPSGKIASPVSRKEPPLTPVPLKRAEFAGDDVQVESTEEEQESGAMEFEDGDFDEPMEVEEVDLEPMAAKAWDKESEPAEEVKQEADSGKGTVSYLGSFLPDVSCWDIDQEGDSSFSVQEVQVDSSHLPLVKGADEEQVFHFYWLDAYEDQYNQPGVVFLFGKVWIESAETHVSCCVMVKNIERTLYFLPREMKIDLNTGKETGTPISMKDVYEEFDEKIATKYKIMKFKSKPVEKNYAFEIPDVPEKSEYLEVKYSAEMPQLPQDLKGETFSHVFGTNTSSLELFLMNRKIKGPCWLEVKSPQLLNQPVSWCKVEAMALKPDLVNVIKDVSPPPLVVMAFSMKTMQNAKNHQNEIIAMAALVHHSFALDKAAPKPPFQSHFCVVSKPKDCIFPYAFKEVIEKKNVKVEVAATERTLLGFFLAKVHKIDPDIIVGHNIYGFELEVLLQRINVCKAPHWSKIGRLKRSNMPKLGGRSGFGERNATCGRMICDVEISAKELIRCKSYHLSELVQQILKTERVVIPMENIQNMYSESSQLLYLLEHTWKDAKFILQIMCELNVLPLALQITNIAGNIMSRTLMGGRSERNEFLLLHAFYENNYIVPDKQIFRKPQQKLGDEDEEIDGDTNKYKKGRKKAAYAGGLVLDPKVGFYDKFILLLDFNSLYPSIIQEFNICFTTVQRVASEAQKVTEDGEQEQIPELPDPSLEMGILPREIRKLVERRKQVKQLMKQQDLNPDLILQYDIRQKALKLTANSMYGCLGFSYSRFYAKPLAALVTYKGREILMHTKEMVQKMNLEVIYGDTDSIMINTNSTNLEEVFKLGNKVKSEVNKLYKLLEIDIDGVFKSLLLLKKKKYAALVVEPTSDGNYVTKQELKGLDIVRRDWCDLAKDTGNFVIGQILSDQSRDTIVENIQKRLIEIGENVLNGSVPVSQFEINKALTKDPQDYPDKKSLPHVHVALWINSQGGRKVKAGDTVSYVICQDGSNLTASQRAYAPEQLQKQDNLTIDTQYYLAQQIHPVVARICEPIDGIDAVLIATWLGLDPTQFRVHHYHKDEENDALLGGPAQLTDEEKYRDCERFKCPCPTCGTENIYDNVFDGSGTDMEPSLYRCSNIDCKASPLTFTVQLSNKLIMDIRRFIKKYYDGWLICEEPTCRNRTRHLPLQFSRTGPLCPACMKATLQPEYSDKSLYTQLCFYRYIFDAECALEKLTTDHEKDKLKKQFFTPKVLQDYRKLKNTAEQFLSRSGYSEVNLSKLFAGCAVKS

DNA polymerase beta = DNA polymerase beta (Homo sapiens, UniProt P06746); experiment: Inhibition of human DNA polymerase-beta assessed as reduction in [3H]dTTP incorporation in to activated calf thymus DNA substrate at 100 uM by scintillation counting method relative to control; details: human DNA polymerase-beta enzyme, probe [3H]dTTP
DNA polymerase gamma = target: T2, DNA polymerase gamma (Homo sapiens, UniProt P54098); experiment: Inhibition of human DNA polymerase-gamma assessed as reduction in [3H]dTTP incorporation in to activated calf thymus DNA substrate at 100 uM by scintillation counting method relative to control; details: human DNA polymerase-gamma enzyme, probe [3H]dTTP
T2 sequence (P54098 whole entry): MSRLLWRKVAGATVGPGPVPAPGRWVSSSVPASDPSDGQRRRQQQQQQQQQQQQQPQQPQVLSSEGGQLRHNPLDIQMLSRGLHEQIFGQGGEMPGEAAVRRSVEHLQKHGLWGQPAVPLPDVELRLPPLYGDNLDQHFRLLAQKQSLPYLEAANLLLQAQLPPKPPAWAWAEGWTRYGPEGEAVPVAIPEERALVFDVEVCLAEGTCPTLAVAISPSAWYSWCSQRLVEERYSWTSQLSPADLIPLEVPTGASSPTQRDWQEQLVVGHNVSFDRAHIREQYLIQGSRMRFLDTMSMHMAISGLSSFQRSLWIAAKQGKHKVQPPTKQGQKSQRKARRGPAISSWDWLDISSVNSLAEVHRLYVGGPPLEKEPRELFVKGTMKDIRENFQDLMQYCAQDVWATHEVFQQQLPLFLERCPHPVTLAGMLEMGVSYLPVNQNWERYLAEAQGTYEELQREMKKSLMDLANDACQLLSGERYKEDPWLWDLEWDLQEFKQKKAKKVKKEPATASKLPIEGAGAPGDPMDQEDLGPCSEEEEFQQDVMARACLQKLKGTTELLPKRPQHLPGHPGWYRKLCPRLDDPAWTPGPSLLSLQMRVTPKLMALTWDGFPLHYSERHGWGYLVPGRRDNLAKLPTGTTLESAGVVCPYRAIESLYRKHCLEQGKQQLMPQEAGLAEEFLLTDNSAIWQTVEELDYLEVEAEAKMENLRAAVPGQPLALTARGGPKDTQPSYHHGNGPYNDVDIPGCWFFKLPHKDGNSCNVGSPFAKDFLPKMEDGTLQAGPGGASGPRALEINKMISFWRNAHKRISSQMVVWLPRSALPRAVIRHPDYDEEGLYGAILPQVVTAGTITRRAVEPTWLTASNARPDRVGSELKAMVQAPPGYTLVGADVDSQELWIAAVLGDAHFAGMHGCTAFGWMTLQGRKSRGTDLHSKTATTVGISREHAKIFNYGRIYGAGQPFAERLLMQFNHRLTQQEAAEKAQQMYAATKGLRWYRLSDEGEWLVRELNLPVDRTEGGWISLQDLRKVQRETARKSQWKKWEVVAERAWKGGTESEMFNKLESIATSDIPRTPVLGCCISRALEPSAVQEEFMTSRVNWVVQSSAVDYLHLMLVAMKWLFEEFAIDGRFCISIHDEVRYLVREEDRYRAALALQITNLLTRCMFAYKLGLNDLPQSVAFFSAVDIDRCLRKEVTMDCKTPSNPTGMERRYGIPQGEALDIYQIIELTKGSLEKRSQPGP

[1] = Inhibition of RNA polymerase 2 in human HeLa cell nuclear extract assessed as reduction in RNA transcription by PAGE analysis; assay type: cell-based
Summary of the method: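 In vitro transcription by RNA polymerase II in HeLa cell nuclear extract; RNA products resolved on 6% TBE-urea polyacrylamide gels.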

[2] = target: RNA-directed RNA polymerase (Hepacivirus hominis, UniProt O39930); experiment: Inhibition of HCV NS5B RNA-dependent RNA polymerase activity assessed as reduction in radiolabeled-CTP incorporation into RNA using cIRES template measured after 2 hrs by microscintillation counting method
Sequence of RNA-directed RNA polymerase (O39930 whole entry): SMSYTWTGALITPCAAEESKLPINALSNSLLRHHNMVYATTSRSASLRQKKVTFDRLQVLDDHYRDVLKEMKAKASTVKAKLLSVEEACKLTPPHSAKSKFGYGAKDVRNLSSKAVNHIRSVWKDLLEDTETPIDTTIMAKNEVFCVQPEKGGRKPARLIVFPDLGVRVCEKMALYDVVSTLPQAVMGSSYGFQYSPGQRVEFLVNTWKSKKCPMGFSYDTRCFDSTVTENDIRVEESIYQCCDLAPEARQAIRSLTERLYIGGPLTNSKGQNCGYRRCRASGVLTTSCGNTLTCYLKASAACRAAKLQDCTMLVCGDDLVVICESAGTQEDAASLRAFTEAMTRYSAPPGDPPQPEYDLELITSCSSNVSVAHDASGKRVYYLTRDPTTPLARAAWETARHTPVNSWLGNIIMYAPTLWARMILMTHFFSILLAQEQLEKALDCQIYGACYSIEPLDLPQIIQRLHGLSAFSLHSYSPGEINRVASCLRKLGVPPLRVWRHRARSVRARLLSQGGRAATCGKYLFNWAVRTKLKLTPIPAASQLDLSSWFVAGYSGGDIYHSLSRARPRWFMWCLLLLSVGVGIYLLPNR

[3] = target: RNA-directed RNA polymerase (Hepacivirus hominis) (UniProt O39930); experiment: Inhibition of HCV NS5B RNA-dependent RNA polymerase assessed as chain termination of RNA synthesis by measuring reduction in UTP incorporation at 100 uM using 33P-labeled 5'-GG-3'/5'-AUGUAUAAUUAUUGUAGCC-3' as primer/template measured after 2 hrs by phosphor-screening analysis
Sequence of RNA-directed RNA polymerase (Hepacivirus hominis) (O39930 1-591): as the sequence (O39930 whole entry) above
Summary of the method: (§1)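 Recombinant NS5B (2 μM) with 1 μM template and 0.5 μM 33P-labeled GG primer in 40 mM Tris-HCl pH 8, 3 mM DTT, 20 mM NaCl, 6 mM MgCl2. Started with combinations of CTP, ATP, UTP, test NTP and 3'-dUTP, each 100 μM; 2 h at 30°C. Samples denatured 95°C 5 min, resolved on 22.5% polyacrylamide urea sequencing gel, phosphor-screen imaged.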

[4] = target: RNA-directed RNA polymerase (Hepacivirus hominis) (UniProt O39930); experiment: Inhibition of HCV NS5B RNA-dependent RNA polymerase assessed as chain termination of RNA synthesis by measuring reduction in dUTP incorporation at 100 uM using 33P-labeled 5'-GG-3'/5'-AUGUAUAAUUAUUGUAGCC-3' as primer/template measured after 2 hrs by phosphor-screening analysis; summary of the method: as §1
[5] = target: DNA-directed RNA polymerase, mitochondrial (Homo sapiens, UniProt O00411); experiment: Inhibition of human mitochondrial DNA-dependent RNA polymerase activity at 100 uM using 33P-RNA/DNA primer/template by phosphor-imaging analysis
Sequence of DNA-directed RNA polymerase, mitochondrial (O00411 whole entry): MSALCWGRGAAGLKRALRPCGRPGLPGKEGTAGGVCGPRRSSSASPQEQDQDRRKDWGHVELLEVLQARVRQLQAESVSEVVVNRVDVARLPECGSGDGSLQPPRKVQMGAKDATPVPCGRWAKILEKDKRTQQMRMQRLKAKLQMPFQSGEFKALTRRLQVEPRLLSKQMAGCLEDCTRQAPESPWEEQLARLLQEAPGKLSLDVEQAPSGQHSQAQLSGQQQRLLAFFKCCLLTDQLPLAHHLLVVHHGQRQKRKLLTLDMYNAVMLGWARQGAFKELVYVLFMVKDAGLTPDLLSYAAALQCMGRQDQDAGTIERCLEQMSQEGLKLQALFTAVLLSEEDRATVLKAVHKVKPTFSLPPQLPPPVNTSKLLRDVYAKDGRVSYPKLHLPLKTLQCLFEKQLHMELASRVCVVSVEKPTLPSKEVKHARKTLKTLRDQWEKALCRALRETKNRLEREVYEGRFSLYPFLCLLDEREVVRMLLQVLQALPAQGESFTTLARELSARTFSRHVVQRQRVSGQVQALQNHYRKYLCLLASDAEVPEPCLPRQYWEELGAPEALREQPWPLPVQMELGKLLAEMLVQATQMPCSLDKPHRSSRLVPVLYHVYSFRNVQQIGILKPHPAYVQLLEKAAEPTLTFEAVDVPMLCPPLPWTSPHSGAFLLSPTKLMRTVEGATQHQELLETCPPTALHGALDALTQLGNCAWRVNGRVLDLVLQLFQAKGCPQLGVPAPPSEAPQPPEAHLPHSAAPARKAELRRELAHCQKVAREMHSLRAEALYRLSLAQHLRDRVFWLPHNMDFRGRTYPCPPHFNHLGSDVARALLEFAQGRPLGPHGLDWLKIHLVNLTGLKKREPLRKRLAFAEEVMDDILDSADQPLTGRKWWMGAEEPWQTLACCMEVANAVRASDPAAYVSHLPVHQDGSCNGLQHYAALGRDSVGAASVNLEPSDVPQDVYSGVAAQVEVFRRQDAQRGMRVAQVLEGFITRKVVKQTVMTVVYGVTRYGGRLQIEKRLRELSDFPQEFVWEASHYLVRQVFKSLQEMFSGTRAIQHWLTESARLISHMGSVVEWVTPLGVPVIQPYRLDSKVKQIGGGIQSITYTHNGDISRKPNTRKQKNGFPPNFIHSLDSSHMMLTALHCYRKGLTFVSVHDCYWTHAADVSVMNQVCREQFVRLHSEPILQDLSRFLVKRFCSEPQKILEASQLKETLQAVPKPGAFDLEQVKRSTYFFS

Hepatitis C virus = experiment: Antiviral activity against HCV con1 subgenomic replicon infected in human HuH7 cells assessed as reduction in viral RNA replication by qRT-PCR analysis; assay type: functional, organism-based, Hepacivirus hominis; details: isolate Con1, Huh-7
Summary of the method: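 Con1 subgenomic replicon Huh-7 cells (neomycin selection, kept in DMEM/10% FBS with 0.25 mg/ml G418) treated with compounds in DMEM, 2% FBS, 0.5% DMSO, no G418, at 37°C. Total RNA extracted; HCV RNA copy number by multiplex Taqman QRT-PCR. EC50/EC90 by 4-parameter curve fit; EC50 is the mean of ≥2 independent runs.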

[6] = Cytotoxicity against human HuH7 cells infected with HCV con1 subgenomic replicon assessed as reduction in cell viability measured after 3 days by CellTiter-blue cell viability assay; assay type: cell-based, Huh-7
Summary of the method: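 Con1 replicon Huh-7 cells treated as for the replicon assay (DMEM, 2% FBS, 0.5% DMSO, no G418, 37°C) for 3 days. Viability by CellTiter-Blue; CC50 by curve fitting.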

[7] = Half life in human hepatocytes assessed as 2a-TP level at 50 uM treated for 24 hrs followed by compound washout by LC-MS/MS analysis; assay type: ADME, cell-based, Hepatocyte
Summary of the method: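 Primary human hepatocytes loaded with prodrug at 50 μM for 24 h at 37°C. Medium then replaced with blank medium; samples at 0, 3, 6, 10, 24 and 48 h. NTP by LC-MS/MS; half-life from first-order decay; n=3.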

[8] = Cytotoxicity against human HuH7 cells treated for 8 days measured post-last dose by Celltiter-glo luminescent assay; assay type: cell-based, Huh-7
Summary of the method: (§2)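 Cells at 1×10^5/well on collagen I, first kept 8 days in recommended medium without drug. Then compound exposure for 8 days, refed every other day. Viability by CellTiter-Glo luminescence; CC50 by curve fitting.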

[9] = Cytotoxicity against human HepG2 cells treated for 8 days measured post-last dose by Celltiter-glo luminescent assay; assay type: cell-based; summary of the method: as §2
[10] = Cytotoxicity against human A549 cells treated for 8 days measured post-last dose by Celltiter-glo luminescent assay; assay type: cell-based; summary of the method: as §2
[11] = Cytotoxicity against human HeLa cells treated for 8 days measured post-last dose by Celltiter-glo luminescent assay; assay type: cell-based; summary of the method: as §2
[12] = Cytotoxicity against human U937 cells treated for 8 days measured post-last dose by Celltiter-glo luminescent assay; assay type: cell-based, U-937; summary of the method: as §2
[13] = Cytotoxicity against human MT4 cells treated for 8 days measured post-last dose by Celltiter-glo luminescent assay; assay type: cell-based; summary of the method: as §2

Compound | inhibition at 100 µM (DNA polymerase alpha) | inhibition at 100 µM (DNA polymerase beta) | inhibition at 100 µM (DNA polymerase gamma) | IC50 [1] | IC50 [2] | inhibition (INH) [5] | further results
CC(C)OC(=O)[C@H](C)NP(=O)(OC[C@@]1(F)O[C@@H](n2ccc(=O)[nH]c2=O)[C@](C)(O)[C@@H]1O)Oc1ccccc1 (stereo partly drawn) |  |  |  |  |  |  | EC50 (Hepatitis C virus): 110 nM; CC50 at 72 h [6]: > 100000 nM; t1/2 [7]: 30.1 h
C[C@]1(Cl)[C@H](n2ccc(=O)[nH]c2=O)O[C@](F)(COP(=O)(O)OP(=O)(O)OP(=O)(O)O)[C@H]1O | 19.7% | 24.3% | 18.4% | > 100000 nM | 110 nM | Not Active | 
COc1nc(N)nc2c1ncn2[C@@H]1O[C@H](COP(=O)(N[C@@H](C)C(=O)OCC(C)(C)C)Oc2cccc3ccccc23)[C@@H](O)[C@@]1(C)O (stereo partly drawn) [BMS-986094] |  |  |  |  |  |  | CC50 at 192 h [8]: 350 nM; CC50 at 192 h [9]: 1500 nM; CC50 at 192 h [10]: 7800 nM; CC50 at 192 h [11]: 13400 nM; CC50 at 192 h [12]: 170 nM; CC50 at 192 h [13]: 960 nM

Now from value to compound, other results behind:

inhibition at 100 µM (DNA polymerase alpha) | inhibition at 100 µM (DNA polymerase beta) | inhibition at 100 µM (DNA polymerase gamma) | IC50 [1] | IC50 [2] | inhibition (INH) [5] | Compound | further results
40.9% | 15.2% | -10% | > 100000 nM | 860 nM |  | C[C@]1(F)[C@H](n2ccc(=O)[nH]c2=O)O[C@](F)(COP(=O)(O)OP(=O)(O)OP(=O)(O)O)[C@H]1O | 
16.1% | 12.6% | 9.6% | > 100000 nM | 140 nM | Not Active | C[C@]1(O)[C@H](n2ccc(=O)[nH]c2=O)O[C@](F)(COP(=O)(O)OP(=O)(O)OP(=O)(O)O)[C@H]1O [ADAFOSBUVIR 5'-TRIPHOSPHATE] | inhibition [3]: Active; inhibition [4]: Active
70.8% | 24.7% | 15.7% | > 100000 nM | 300 nM |  | O=c1ccn([C@@H]2O[C@H](COP(=O)(O)OP(=O)(O)OP(=O)(O)O)[C@@H](O)[C@]2(F)Cl)c(=O)[nH]1 | 
34.5% | 22.6% | 9.5% | > 100000 nM |  | Active | C[C@@]1(Cl)[C@H](O)[C@@H](COP(=O)(O)OP(=O)(O)OP(=O)(O)O)O[C@H]1n1ccc(=O)[nH]c1=O [4A-TP] | 
22.4% | -0.008% | 14.6% | > 100000 nM |  | Active | C[C@@]1(O)[C@H](O)[C@@H](COP(=O)(O)OP(=O)(O)OP(=O)(O)O)O[C@H]1n1ccc(=O)[nH]c1=O | 
